Data as given in ChEMBL document CHEMBL1146117, “Inhibitors of human mitotic kinesin Eg5: characterization of the 4-phenyl-tetrahydroisoquinoline lead series” (Bioorg Med Chem Lett, 2006).
pIC50: −log10 of the molar value.

Columns and labels:
[1] = biological target: T1, Kinesin-like protein KIF11 (Homo sapiens, UniProt P52732); experiment: Inhibition of Eg5 by ATPase assay; format: functional
T1 sequence (P52732 whole entry): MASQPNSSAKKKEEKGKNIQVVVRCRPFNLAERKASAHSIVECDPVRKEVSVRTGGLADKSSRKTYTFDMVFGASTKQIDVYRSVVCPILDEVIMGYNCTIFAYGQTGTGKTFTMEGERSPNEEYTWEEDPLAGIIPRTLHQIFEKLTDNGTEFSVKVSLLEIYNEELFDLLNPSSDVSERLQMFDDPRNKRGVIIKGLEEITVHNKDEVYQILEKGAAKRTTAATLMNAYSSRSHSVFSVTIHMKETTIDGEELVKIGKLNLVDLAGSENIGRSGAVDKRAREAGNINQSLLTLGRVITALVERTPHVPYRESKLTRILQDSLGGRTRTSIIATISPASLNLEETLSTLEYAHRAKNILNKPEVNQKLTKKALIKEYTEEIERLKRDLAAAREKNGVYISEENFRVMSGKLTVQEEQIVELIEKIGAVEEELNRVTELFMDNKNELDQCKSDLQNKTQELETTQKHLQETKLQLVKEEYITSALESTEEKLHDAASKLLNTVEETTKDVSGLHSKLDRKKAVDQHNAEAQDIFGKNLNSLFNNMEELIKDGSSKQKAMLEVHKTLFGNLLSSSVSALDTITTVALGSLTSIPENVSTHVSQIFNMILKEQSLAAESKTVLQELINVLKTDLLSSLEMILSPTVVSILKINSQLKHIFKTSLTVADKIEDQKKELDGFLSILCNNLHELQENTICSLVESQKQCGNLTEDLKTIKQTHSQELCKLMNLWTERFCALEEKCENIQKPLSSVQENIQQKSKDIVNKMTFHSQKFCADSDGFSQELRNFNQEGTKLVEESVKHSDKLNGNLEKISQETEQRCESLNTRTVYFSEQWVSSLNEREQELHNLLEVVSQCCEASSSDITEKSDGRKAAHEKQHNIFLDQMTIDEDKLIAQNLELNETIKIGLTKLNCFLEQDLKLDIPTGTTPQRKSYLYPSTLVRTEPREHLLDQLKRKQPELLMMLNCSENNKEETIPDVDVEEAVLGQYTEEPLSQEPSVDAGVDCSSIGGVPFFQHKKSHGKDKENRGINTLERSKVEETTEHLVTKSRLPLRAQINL
In short: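 Eg5 motor-domain protein ATPase activity read with a Kinase-Glo luminescent ATP kit. IC50 taken from dose–response curves of triplicate data points. Values are means ± SD of three independent experiments.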

A2780 [2] = experiment: Antiproliferative activity against human A2780 cells; format: functional, cell-based
In short: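 A2780 ovarian carcinoma cells were exposed to compound for 72 h. IC50 derived from dose–response curves of triplicate data points, reported as the mean ± SD of three independent experiments.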

A2780 [3] = experiment: Cell cycle arrest in A2780 cells by accumulation at G1 phase at 0.1 uM; format: functional, Homo sapiens
In short: (§1)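 A2780 cells were treated for 17 h at 0.257 or 0.328 µM, with nocodazole 0.1 µM as positive control and DMSO 0.08% as negative control. Cell-cycle profile (% G1, S, G2+M) and mitotic index (% cells in M phase) were quantified by flow cytometry.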

A2780 [4] = experiment: Cell cycle arrest in A2780 cells by accumulation at G2/M phase at 0.1 uM; format: functional, Homo sapiens; in short: as §1
A2780 [5] = experiment: Cell cycle arrest in A2780 cells by accumulation at S phase at 0.1 uM; format: functional, Homo sapiens; in short: as §1
A2780 [6] = experiment: Mitotic index in A2780 cells at M phase at 0.1 uM; format: functional, Homo sapiens; in short: as §1

Row | Compound | pIC50 [1] | pIC50 (A2780 [2]) | also measured
1 | Cc1ccc2c(c1C)CN(C(=O)N(C)CCCN(C)C)CC2c1ccccc1 (stereo not given) | 5.26 | 5.92 | –
2 | Cc1ccc2c(c1C)CN(C(=O)N(C)C)CC2c1cccc(Cl)c1 (stereo not given) | 5.46 | 5.52 | –
3 | Cc1ccc2c(c1C)CN(CCN)CC2c1ccccc1 (stereo not given) | 5.64 | 5.64 | –
4 | Cc1ccc2c(c1C)CN(C(=O)N(C)C)CC2c1cccc(O)c1 (stereo not given) | 6.51 | 6.42 | –
5 | CN(C)C(=O)N1Cc2c(Cl)cccc2C(c2cccc(O)c2)C1 (stereo not given) | < 4.60 | – | –
6 | CCN1Cc2c(ccc(C)c2C)C(c2ccccc2)C1 (stereo not given) | 4.60 | 5.28 | –
7 | Cc1cccc2c1CN(C(=O)N(C)C)CC2c1cccc(O)c1 (stereo not given) | 5.33 | 5.69 | –
8 | COc1ccc2c(c1OC)CN(C(=O)N(C)C)CC2c1cccc(O)c1 (stereo not given) | 4.89 | 5.53 | –
9 | Cc1ccc2c(c1C)CN(CCCCN)CC2c1ccccc1 (stereo not given) | 5.33 | 5.63 | –
10 | Cc1ccc2c(c1C)CN(C)CC2c1ccccc1 (stereo not given) | 4.74 | 5.14 | –
11 | Cc1ccc2c(c1C)CN(S(C)(=O)=O)CC2c1ccccc1 (stereo not given) | < 4.60 | – | –
12 | Cc1ccc2c(c1)CN(C(=O)N(C)C)CC2c1cccc(O)c1 (stereo not given) | 6.23 | 6.07 | –
13 | Cc1ccc2c(c1C)CN(C(=O)c1ccccc1)CC2c1ccccc1 (stereo not given) | 4.79 | 5.11 | –
14 | COC(=O)Nc1nc2cc(C(=O)c3cccs3)ccc2[nH]1 [NOCODAZOLE] | – | – | Activity (A2780 [3]): 12%; Activity (A2780 [4]): 62.1%; Activity (A2780 [5]): 15.7%; Activity (A2780 [6]): 23.7%
15 | Cc1ccc2c(c1C)CN(CCCN)CC2c1ccccc1 (stereo not given) | 5.51 | 5.62 | –
16 | Cc1ccc2c(c1C)CN(C(=O)N1CCCCC1)CC2c1ccccc1 (stereo not given) | 4.89 | 5.55 | –
17 | Cc1ccc2c(c1C)CN(C(C)C)CC2c1ccccc1 (stereo not given) | 4.96 | 5.20 | –
18 | Cc1ccc2c(c1C)CN(C(=O)N(C)C)CC2c1ccc(O)cc1 (stereo not given) | < 4.60 | – | –
19 | Cc1ccc2c(c1C)CN(CCc1ccccc1)CC2c1ccccc1 (stereo not given) | < 4.60 | – | –
20 | CC(=O)N1Cc2c(ccc(C)c2C)C(c2ccccc2)C1 (stereo not given) | 4.75 | – | –
21 | CN(C)C(=O)N1Cc2cc(Cl)ccc2C(c2cccc(O)c2)C1 (stereo not given) | 5.60 | 5.92 | –
22 | CN(C)C(=O)N1Cc2ccccc2C(c2cccc(O)c2)C1 (stereo not given) | < 4.60 | – | –
